Assay results from ChEMBL document CHEMBL1150108, “Isolation of S-n-butylcysteine sulfoxide and six n-butyl-containing thiosulfinates from Allium siculum” (2002).

Assays:
Type in all cases: functional
Escherichia coli [1] = experiment: Antibacterial activity against Escherichia coli ATCC 25922 at 250 ug/disk after overnight incubation by agar diffusion test; conditions: read-out: Diameter of inhibition zone
In short: (§1)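 Disk diffusion on agar plates seeded with the named strain. Test samples were dissolved in EtOH, and a 10 µL aliquot was applied to a 6 mm paper disk to give 10, 250 or 500 µg per disk. Commercial antibiotic disks served as controls. Plates were incubated overnight at 37 °C, and the diameter of the inhibition zone around each disk was read in mm.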

[2] = tested on: Stenotrophomonas maltophilia; experiment: Antibacterial activity against Stenotrophomonas maltophilia ATCC 13637 at 500 ug/disk after overnight incubation by agar diffusion test; conditions: read-out: Diameter of inhibition zone; in short: as §1
Streptococcus agalactiae [3] = experiment: Antibacterial activity against Streptococcus agalactiae ATCC 13813 at 250 ug/disk after overnight incubation by agar diffusion test; conditions: read-out: Diameter of inhibition zone; in short: as §1
Staphylococcus aureus [4] = experiment: Antibacterial activity against Staphylococcus […] at 10 ug/disk after overnight incubation by agar diffusion test; conditions: read-out: Diameter of inhibition zone; in short: as §1
Pseudomonas aeruginosa [5] = experiment: Antibacterial activity against Pseudomonas aeruginosa ATCC 27853 at 10 ug/disk after overnight incubation by agar diffusion test; conditions: read-out: Diameter of inhibition zone; in short: as §1
Staphylococcus aureus [6] = experiment: Antibacterial activity against Staphylococcus […] at 250 ug/disk after overnight incubation by agar diffusion test; conditions: read-out: Diameter of inhibition zone; in short: as §1
Staphylococcus aureus [7] = experiment: Antibacterial activity against Staphylococcus […] at 500 ug/disk after overnight incubation by agar diffusion test; conditions: read-out: Diameter of inhibition zone; in short: as §1
[8] = tested on: Stenotrophomonas maltophilia; experiment: Antibacterial activity against Stenotrophomonas maltophilia ATCC 13637 at 250 ug/disk after overnight incubation by agar diffusion test; conditions: read-out: Diameter of inhibition zone; in short: as §1
[9] = tested on: Klebsiella pneumoniae subsp. pneumoniae; experiment: Antibacterial activity against Klebsiella pneumoniae subsp. pneumoniae ATCC 13833 at 10 ug/disk after overnight incubation by agar diffusion test; conditions: for zone of inhibition at 10 µg/disc: read-out: Diameter of inhibition zone; in short: as §1
[10] = tested on: Stenotrophomonas maltophilia; experiment: Antibacterial activity against Stenotrophomonas maltophilia ATCC 13637 at 10 ug/disk after overnight incubation by agar diffusion test; conditions: for zone of inhibition at 10 µg/disc: read-out: Diameter of inhibition zone; in short: as §1
Bacillus cereus [11] = experiment: Antibacterial activity against Bacillus cereus ATCC 11778 at 500 ug/disk after overnight incubation by agar diffusion test; conditions: read-out: Diameter of inhibition zone; in short: as §1
Bacillus cereus [12] = experiment: Antibacterial activity against Bacillus cereus ATCC 11778 at 250 ug/disk after overnight incubation by agar diffusion test; conditions: read-out: Diameter of inhibition zone; in short: as §1
Bacillus cereus [13] = experiment: Antibacterial activity against Bacillus cereus ATCC 11778 at 10 ug/disk after overnight incubation by agar diffusion test; conditions: for zone of inhibition at 10 µg/disc: read-out: Diameter of inhibition zone; in short: as §1
Pseudomonas aeruginosa [14] = experiment: Antibacterial activity against Pseudomonas aeruginosa ATCC 27853 at 250 ug/disk after overnight incubation by agar diffusion test; conditions: read-out: Diameter of inhibition zone; in short: as §1
[15] = tested on: Klebsiella pneumoniae subsp. pneumoniae; experiment: Antibacterial activity against Klebsiella pneumoniae subsp. pneumoniae ATCC 13833 at 500 ug/disk after overnight incubation by agar diffusion test; conditions: read-out: Diameter of inhibition zone; in short: as §1
Pseudomonas aeruginosa [16] = experiment: Antibacterial activity against Pseudomonas aeruginosa ATCC 27853 at 500 ug/disk after overnight incubation by agar diffusion test; conditions: read-out: Diameter of inhibition zone; in short: as §1
Escherichia coli [17] = experiment: Antibacterial activity against Escherichia coli ATCC 25922 at 10 ug/disk after overnight incubation by agar diffusion test; conditions: read-out: Diameter of inhibition zone; in short: as §1
Escherichia coli [18] = experiment: Antibacterial activity against Escherichia coli ATCC 25922 at 500 ug/disk after overnight incubation by agar diffusion test; conditions: read-out: Diameter of inhibition zone; in short: as §1
Streptococcus agalactiae [19] = experiment: Antibacterial activity against Streptococcus agalactiae ATCC 13813 at 10 ug/disk after overnight incubation by agar diffusion test; conditions: for zone of inhibition at 10 µg/disc: read-out: Diameter of inhibition zone; in short: as §1
[20] = tested on: Klebsiella pneumoniae subsp. pneumoniae; experiment: Antibacterial activity against Klebsiella pneumoniae subsp. pneumoniae ATCC 13833 at 250 ug/disk after overnight incubation by agar diffusion test; conditions: read-out: Diameter of inhibition zone; in short: as §1
Streptococcus agalactiae [21] = experiment: Antibacterial activity against Streptococcus agalactiae ATCC 13813 at 500 ug/disk after overnight incubation by agar diffusion test; conditions: read-out: Diameter of inhibition zone; in short: as §1
Staphylococcus aureus [22] = experiment: Antibacterial activity against Staphylococcus […] at 30 ug/disk after overnight incubation by agar diffusion test; conditions: read-out: Diameter of inhibition zone
In short: (§2)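 Commercial antibiotic control disks were placed on agar plates seeded with the named strain. Plates were incubated overnight at 37 °C, and the diameter of the inhibition zone around each disk was measured in mm.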

Pseudomonas aeruginosa [23] = experiment: Antibacterial activity against Pseudomonas aeruginosa ATCC 27853 at 30 ug/disk after overnight incubation by agar diffusion test; conditions: read-out: Diameter of inhibition zone; in short: as §2
Bacillus cereus [24] = experiment: Antibacterial activity against Bacillus cereus ATCC 11778 at 30 ug/disk after overnight incubation by agar diffusion test; conditions: read-out: Diameter of inhibition zone; in short: as §2
[25] = tested on: Stenotrophomonas maltophilia; experiment: Antibacterial activity against Stenotrophomonas maltophilia ATCC 13637 at 30 ug/disk after overnight incubation by agar diffusion test; conditions: read-out: Diameter of inhibition zone; in short: as §2
[26] = tested on: Klebsiella pneumoniae subsp. pneumoniae; experiment: Antibacterial activity against Klebsiella pneumoniae subsp. pneumoniae ATCC 13833 at 30 ug/disk after overnight incubation by agar diffusion test; conditions: read-out: Diameter of inhibition zone; in short: as §2
Streptococcus agalactiae [27] = experiment: Antibacterial activity against Streptococcus agalactiae ATCC 13813 at 30 ug/disk after overnight incubation by agar diffusion test; conditions: read-out: Diameter of inhibition zone; in short: as §2
Escherichia coli [28] = experiment: Antibacterial activity against Escherichia coli ATCC 25922 at 30 ug/disk after overnight incubation by agar diffusion test; conditions: read-out: Diameter of inhibition zone; in short: as §2

Compound: CCCCS[S+]([O-])CCCC (stereo not drawn)
- zone of inhibition at 250 µg/disc (Escherichia coli [1]): 10 mm
- zone of inhibition at 500 µg/disc [2]: 16 mm
- zone of inhibition at 250 µg/disc (Streptococcus agalactiae [3]): 30 mm
- zone of inhibition at 10 µg/disc (Staphylococcus aureus [4]): 10 mm
- zone of inhibition at 10 µg/disc (Pseudomonas aeruginosa [5]): 0 mm
- zone of inhibition at 250 µg/disc (Staphylococcus aureus [6]): 34 mm
- zone of inhibition at 500 µg/disc (Staphylococcus aureus [7]): 38 mm
- zone of inhibition at 250 µg/disc [8]: 8 mm
- zone of inhibition at 10 µg/disc [9]: 0 mm
- zone of inhibition at 10 µg/disc [10]: 0 mm
- zone of inhibition at 500 µg/disc (Bacillus cereus [11]): 40 mm
- zone of inhibition at 250 µg/disc (Bacillus cereus [12]): 34 mm
- zone of inhibition at 10 µg/disc (Bacillus cereus [13]): 8 mm
- zone of inhibition at 250 µg/disc (Pseudomonas aeruginosa [14]): 0 mm
- zone of inhibition at 500 µg/disc [15]: 8 mm
- zone of inhibition at 500 µg/disc (Pseudomonas aeruginosa [16]): 0 mm
- zone of inhibition at 10 µg/disc (Escherichia coli [17]): 0 mm
- zone of inhibition at 500 µg/disc (Escherichia coli [18]): 16 mm
- zone of inhibition at 10 µg/disc (Streptococcus agalactiae [19]): 0 mm
- zone of inhibition at 250 µg/disc [20]: 8 mm
- zone of inhibition at 500 µg/disc (Streptococcus agalactiae [21]): 34 mm

Compound: CCCCS[S+](C)[O-] (stereo not drawn)
- zone of inhibition at 250 µg/disc (Escherichia coli [1]): 14 mm
- zone of inhibition at 500 µg/disc [2]: 17 mm
- zone of inhibition at 250 µg/disc (Streptococcus agalactiae [3]): 16 mm
- zone of inhibition at 10 µg/disc (Staphylococcus aureus [4]): 0 mm
- zone of inhibition at 10 µg/disc (Pseudomonas aeruginosa [5]): 0 mm
- zone of inhibition at 250 µg/disc (Staphylococcus aureus [6]): 20 mm
- zone of inhibition at 500 µg/disc (Staphylococcus aureus [7]): 26 mm
- zone of inhibition at 250 µg/disc [8]: 12 mm
- zone of inhibition at 10 µg/disc [9]: 0 mm
- zone of inhibition at 10 µg/disc [10]: 0 mm
- zone of inhibition at 500 µg/disc (Bacillus cereus [11]): 28 mm
- zone of inhibition at 250 µg/disc (Bacillus cereus [12]): 22 mm
- zone of inhibition at 10 µg/disc (Bacillus cereus [13]): 0 mm
- zone of inhibition at 250 µg/disc (Pseudomonas aeruginosa [14]): 0 mm
- zone of inhibition at 500 µg/disc [15]: 20 mm
- zone of inhibition at 500 µg/disc (Pseudomonas aeruginosa [16]): 0 mm
- zone of inhibition at 10 µg/disc (Escherichia coli [17]): 0 mm
- zone of inhibition at 500 µg/disc (Escherichia coli [18]): 20 mm
- zone of inhibition at 10 µg/disc (Streptococcus agalactiae [19]): 0 mm
- zone of inhibition at 250 µg/disc [20]: 12 mm
- zone of inhibition at 500 µg/disc (Streptococcus agalactiae [21]): 24 mm

Compound: CN(C)[C@@H]1C(O)=C(C(N)=O)C(=O)[C@@]2(O)C(O)=C3C(=O)c4c(O)cccc4[C@@](C)(O)[C@H]3C[C@@H]12 [TETRACYCLINE]
- zone of inhibition at 30 µg/disc (Staphylococcus aureus [22]): 20 mm
- zone of inhibition at 30 µg/disc (Pseudomonas aeruginosa [23]): 10 mm
- zone of inhibition at 30 µg/disc (Bacillus cereus [24]): 27 mm
- zone of inhibition at 30 µg/disc [25]: 13 mm
- zone of inhibition at 30 µg/disc [26]: 18 mm
- zone of inhibition at 30 µg/disc (Streptococcus agalactiae [27]): 28 mm
- zone of inhibition at 30 µg/disc (Escherichia coli [28]): 18 mm

Compound: CCCC[S+]([O-])SC (stereo not drawn)
- zone of inhibition at 250 µg/disc (Escherichia coli [1]): 22 mm
- zone of inhibition at 500 µg/disc [2]: 14 mm
- zone of inhibition at 250 µg/disc (Streptococcus agalactiae [3]): 0 mm
- zone of inhibition at 10 µg/disc (Staphylococcus aureus [4]): 8 mm
- zone of inhibition at 10 µg/disc (Pseudomonas aeruginosa [5]): 0 mm
- zone of inhibition at 250 µg/disc (Staphylococcus aureus [6]): 30 mm
- zone of inhibition at 500 µg/disc (Staphylococcus aureus [7]): 38 mm
- zone of inhibition at 250 µg/disc [8]: 12 mm
- zone of inhibition at 10 µg/disc [9]: 0 mm
- zone of inhibition at 10 µg/disc [10]: 0 mm
- zone of inhibition at 500 µg/disc (Bacillus cereus [11]): 34 mm
- zone of inhibition at 250 µg/disc (Bacillus cereus [12]): 30 mm
- zone of inhibition at 10 µg/disc (Bacillus cereus [13]): 0 mm
- zone of inhibition at 250 µg/disc (Pseudomonas aeruginosa [14]): 0 mm
- zone of inhibition at 500 µg/disc [15]: 18 mm
- zone of inhibition at 500 µg/disc (Pseudomonas aeruginosa [16]): 8 mm
- zone of inhibition at 10 µg/disc (Escherichia coli [17]): 0 mm
- zone of inhibition at 500 µg/disc (Escherichia coli [18]): 24 mm
- zone of inhibition at 10 µg/disc (Streptococcus agalactiae [19]): 0 mm
- zone of inhibition at 250 µg/disc [20]: 16 mm
- zone of inhibition at 500 µg/disc (Streptococcus agalactiae [21]): 0 mm

Compound: O=C(N[C@H](CO)[C@H](O)c1ccc([N+](=O)[O-])cc1)C(Cl)Cl [CHLORAMPHENICOL]
- zone of inhibition at 30 µg/disc (Staphylococcus aureus [22]): 18 mm
- zone of inhibition at 30 µg/disc (Pseudomonas aeruginosa [23]): 0 mm
- zone of inhibition at 30 µg/disc (Bacillus cereus [24]): 20 mm
- zone of inhibition at 30 µg/disc [25]: 22 mm
- zone of inhibition at 30 µg/disc [26]: 24 mm
- zone of inhibition at 30 µg/disc (Streptococcus agalactiae [27]): 23 mm
- zone of inhibition at 30 µg/disc (Escherichia coli [28]): 20 mm

Compound: CC1(C)S[C@@H]2[C@H](NC(=O)[C@H](N)c3ccccc3)C(=O)N2[C@H]1C(=O)O [AMPICILLIN]
- zone of inhibition at 10 µg/disc (Staphylococcus aureus [4]): 38 mm
- zone of inhibition at 10 µg/disc (Pseudomonas aeruginosa [5]): 0 mm
- zone of inhibition at 10 µg/disc [9]: 0 mm
- zone of inhibition at 10 µg/disc [10]: 0 mm
- zone of inhibition at 10 µg/disc (Bacillus cereus [13]): 7 mm
- zone of inhibition at 10 µg/disc (Escherichia coli [17]): 18 mm
- zone of inhibition at 10 µg/disc (Streptococcus agalactiae [19]): 30 mm

Compound: GENTAMICIN
- inhibition zone (IZ) [9]: 22 mm
- inhibition zone (IZ) [10]: 20 mm
- inhibition zone (IZ) (Bacillus cereus [13]): 22 mm
- inhibition zone (IZ) (Streptococcus agalactiae [19]): 18 mm
